High-throughput results from PubChem.
Most compounds without a hit are left out; they make up all but 2.5% or so of the library.
UHRF1 MBD2 ctr – human UHRF1 methylated DNA binding inhibitors. Q96T88. UHRF1 binding to methylated oligo, TR-FRET. inhibition, % at 4.4 µM. 370,000 tested, 0.75% active; in the data active = inhibition above about 21%;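 note: UHRF1 SRA domain binding a hemimethylated CpG hairpin DNA probe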
Arr AP2 block – inhibitors of human beta-arrestin and AP2 interaction; FITC-arrestin peptide / GST-AP2 beads, flow cytometry; AP2 beta2 appendage carries R879A mutation; inhibition, % at 10 µM; 340,000 tested, 0.31% active; AID 504490;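 active = inhibition above a set limit, near 3 SD of compounds lacking own fluorescence, cut at about 54% in these data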
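Assay system: GST-AP2 R879A bound to glutathione beads, E. coli-expressed; Medium: PBS with 0.05% Tween 20 and 0.1% BSA; Also added: fluorescein-tagged arrestin peptide at 50 nM final; Timing: 12 min plus 1 h, RT; Measured by: flow cytometry, FL1 (488/535 nm); Evaluation: percent drop in bead-associated FITC signal.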
ABHD5-PLIN5 inh – inhibitors of human ABHD5-perilipin-5 interaction. Split G. princeps luciferase complementation, luminescence, 4 h. inhibition, % at 4 µM. Q00G26+Q8WTS1. 360,000 tested, 0.78% active;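 active = inhibition above the mean inhibition across every tested compound plus 3 SD, cut at about 22% in these data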
Rin1-Abl PPI inh – inhibitors of human Rin1-Abl protein interaction; TR-FRET Rin1/Abl binding, biochemical; inhibition, % at 7.35 µM; 360,000 tested, 0.4% active; AID 588664; in the data active = inhibition above about 5%, passing the limit was not always enough
Beta2AR agonist – human beta-2 adrenergic receptor agonism by FAP. AID 504454. Am2.2-beta2AR cells, FAP receptor internalization, flow cytometry. response, % (no concentration beside the values). 340,000 tested, 0.43% active. P07550;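 active = response above a set limit, near 3 SD of response in nonfluorescent compounds, cut at about 42% in these data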
MBD2 DNA inh – inhibitors of human MBD2 binding to methylated oligonucleotide; TR-FRET; inhibition, % at 4.4 µM; 370,000 tested, 0.31% active; in the data active = inhibition above about 13%
Target sequence (Q9UBB5 whole entry, looked up): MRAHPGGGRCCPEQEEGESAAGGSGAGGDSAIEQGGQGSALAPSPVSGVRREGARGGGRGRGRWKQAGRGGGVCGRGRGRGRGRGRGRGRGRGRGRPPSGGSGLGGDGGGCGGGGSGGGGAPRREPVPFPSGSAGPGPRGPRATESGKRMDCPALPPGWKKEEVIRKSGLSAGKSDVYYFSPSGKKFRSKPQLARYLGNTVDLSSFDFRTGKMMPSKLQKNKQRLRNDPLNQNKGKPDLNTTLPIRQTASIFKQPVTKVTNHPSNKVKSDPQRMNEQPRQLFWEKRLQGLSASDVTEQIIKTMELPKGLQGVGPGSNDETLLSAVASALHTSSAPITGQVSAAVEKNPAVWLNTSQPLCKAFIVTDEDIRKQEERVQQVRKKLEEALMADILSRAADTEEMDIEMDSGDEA
Arr AP2 CP1 – inhibitors of human beta-arrestin and AP2 interaction; shares compounds with Arr AP2 block; GST-AP2 beads, FITC arrestin peptide binding, flow cytometry; GST-fused beta2-adaptin appendage, R879A mutant; inhibition, % at 10 µM; 1,300 tested, 2% active; AID 504908;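 active = inhibition above a set limit, roughly 3 SD of non-fluorescent compound noise, cut at about 38% in these data; inactive = inhibition at or below that limit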;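 note: loss of bead fluorescence from 50 nM FITC arrestin peptide bound to appendage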
GST-FITC bead – disrupts GST binding to glutathione beads, arrestin-AP2 artifact. 1,300 tested, 2% active. shares compounds with Arr AP2 block. inhibition, % at 10 µM. GST-fluorescein binding to GSH beads, fluorescence, counter-screen;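 active = inhibition above 50%, about 3 SD of the inhibition seen with non-fluorescent compounds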;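 note: fluorescein maleimide labelled GST captured on 4 micron glutathione beads; higher means more loss of bead fluorescence from quenching or blocked binding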
A number is an active result; . = inactive; / = no result shown.

SMILES	UHRF1 MBD2 ctr	Arr AP2 block	ABHD5-PLIN5 inh	Rin1-Abl PPI inh	Beta2AR agonist	MBD2 DNA inh	Arr AP2 CP1	GST-FITC bead
COc1cc2c(cc1NC(=O)CSc1cccc[n+]1[O-])oc1ccccc12	.	56.2	.	.	.	.	.	.
CCOc1ccc(NC(=O)CN2C(=O)C(C)SC(C)C2=O)cc1 (stereo not drawn)	.	54.9	.	.	.	.	.	.
Cn1c(SCC(=O)Nc2ccc(C(=O)O)cc2)nnc1-c1ccccn1	.	/	/	/	/	.	/	/
Cc1nn(C)cc1NC(=O)C[C@H]1CC[C@H]2[C@@H](COc3ccc(NC(=O)Nc4ccccc4)cc3C(=O)N2C)O1	.	/	/	/	/	.	/	/
CCOc1ncccc1C(=O)Nc1ccc(OC)c(S(=O)(=O)N2CCCCC2)c1	.	.	.	.	.	.	.	.
CC(C)c1cc(C(C)C)c(S(=O)(=O)N2CCC(c3cn4ccccc4n3)CC2)c(C(C)C)c1	.	/	/	/	/	.	/	/
Cc1ccc(S(=O)(=O)NCCC(=O)N2CCCCCCC2)cc1C	.	.	.	.	.	.	/	/
CC(C)(C)C(=O)O[C@@H]1CCC[C@@]2(C(=O)N(Cc3ccccc3)c3ccccc32)[C@H]1NC(=O)CCc1ccccc1	.	/	/	/	/	.	/	/
CCCCc1ccc(NC(=S)NCc2cccc(OC)c2)cc1	.	.	.	.	.	.	/	/
Fc1ccc(Oc2nc(-c3ccccc3)nnc2C(F)(F)F)cc1	.	.	.	.	.	.	/	/
CNc1oc(-c2ccccc2)nc1S(=O)(=O)c1ccc(C)cc1	.	.	.	.	.	.	/	/
CNC(=O)C1CCC(=O)N1Cc1ccc(C)cc1 (stereo not drawn)	.	.	.	.	.	.	/	/
Cc1ccc(C(=O)NC2CCCCN(Cc3cccc(Cl)c3)C2=O)c(C)c1 (stereo not drawn)	.	/	/	/	/	.	/	/
N#Cc1cccc(-n2nnnc2-c2ccc3c(c2)OCO3)c1	.	69.7	.	.	.	.	.	.
Cc1ccc(S(=O)(=O)N(C)CC(=O)O/N=C(\N)c2ccccn2)cc1	.	97.3	.	.	.	.	.	.
N#Cc1cccc(NC(=O)OC2CC3CC2[C@H]2CCCCN2C3)c1 (stereo partly drawn)	.	/	/	/	/	.	/	/
O=C1CC(c2ccco2)CC2=C1C1c3ccccc3C(=O)N1c1ccccc1N2 (stereo not drawn)	.	98.6	.	.	.	.	.	.
CCOC(=O)c1cc2c(nc1NC(=S)NCc1ccccc1)CCCC2	.	103.4	.	.	.	.	.	.
O=C(Nc1cccc(S(=O)(=O)N2CCOCC2)c1)c1cc(=O)[nH]c2ccccc12	.	.	.	.	.	.	.	.
O=C(CN1C(=O)C2CCCCC2C1=O)OCn1nnc2ccccc2c1=O (stereo not drawn)	.	.	.	.	.	.	/	/
Cc1ccc(NC(=O)c2cccnc2)cc1S(=O)(=O)N1CCOCC1	.	.	.	.	.	.	.	.
CCCCSc1ncnc2[nH]ncc12	.	63.9	.	.	.	.	.	.
Cc1cc(N2CCN(CCO)CC2)n2nc(C)nc2n1	.	/	/	/	/	.	/	/
CCN(CC)C(=O)Cn1cc(/C=C(\C#N)C(=O)NC2CC2)c2ccccc21	.	61.0	.	.	.	.	.	.
Cc1ccc(S(=O)(=O)N2C[C@]3(O)C[C@@H]4C(=O)N(c5ccccc5)C(=O)[C@@H]4C[C@]3(OC(=O)NCc3ccco3)C2)cc1	.	/	.	.	/	.	/	/
SMILES	UHRF1 MBD2 ctr	Arr AP2 block	ABHD5-PLIN5 inh	Rin1-Abl PPI inh	Beta2AR agonist	MBD2 DNA inh	Arr AP2 CP1	GST-FITC bead
O=c1cc(CO)oc(C(Nc2ccccn2)c2ccc(F)cc2)c1O (stereo not drawn)	.	.	.	.	.	.	/	/
COc1ccc(S[C@]2(C(=O)NC(C)C)CC(=O)N[C@@H]2c2ccc(OC)cc2)cc1	.	/	/	/	/	.	/	/
CCOc1cc(NC(=S)NCCCN2CCOCC2)c(OCC)cc1NC(=O)c1ccc(C)cc1	.	57.7	.	.	.	.	.	.
Cc1cc(O)ccc1N/C=C/c1onc(C)c1[N+](=O)[O-]	.	98.6	.	.	.	.	.	.
CC(=O)c1c(OC(=O)c2ccco2)c2ccccc2n1C	.	63.2	.	.	.	.	.	.
Cc1ccc(C(=O)Nc2cccc(S(=O)(=O)N3CCOCC3)c2)cc1[N+](=O)[O-]	.	.	.	.	.	.	/	/
CC1CC(C)CN(CCCNC(=O)c2ccc(CS(=O)(=O)Cc3ccccc3F)o2)C1 (stereo not drawn)	.	59.3	.	.	.	.	.	.
Cc1ccc(CNC2CCC23CCC(c2ccccc2)CC3)o1 (stereo not drawn)	.	/	/	/	/	.	/	/
O=C(CCn1nc(-c2ccc(Cl)cc2)ccc1=O)NCc1ccccn1	.	79.0	.	.	.	.	.	.
COc1ccc(N2C(=O)CSC2c2ccc3c(c2)OCO3)cc1 (stereo not drawn)	.	60.8	.	.	.	.	.	.
c1ccc(Nc2cccc(Nc3ccccc3)n2)cc1	.	61.3	.	.	.	.	.	.
O=C(O)CCCc1nc(-c2ccc(Cl)cc2)no1	.	.	.	.	.	.	/	/
CCOC(=O)C1=C(COC(=O)CCOc2ccccc2C)NC(=O)NC1C (stereo not drawn)	.	.	.	.	.	.	.	.
Cc1ccc(CNC(=O)C2CC(=O)N(C3CCCC3)C2)cc1 (stereo not drawn)	.	.	.	.	.	.	/	/
COc1ccc(C/C(C)=N/NC(=S)Nc2ccccc2)cc1	.	.	.	.	.	.	/	/
O=S(=O)(c1ccc(Cl)s1)N1CCC(c2cn3ccccc3n2)CC1	.	/	/	/	/	.	/	/
O=C(N/N=C/c1cccn1-c1ccccc1)c1ccncc1	.	58.5	.	.	.	.	.	.
CCCCc1cccc2[nH]cc(C)c12	.	/	/	/	/	.	/	/
COC(=O)Cn1c(=NC(=O)c2cc(-c3cccs3)nc3ccccc23)sc2cc(S(N)(=O)=O)ccc21	.	63.4	25.8	.	.	.	.	.
c1cc2ccc3ccc(CN4CCOCC4)c4ccc(c1)c2c34	.	.	.	.	.	.	/	/
